Assay results taken from ChEMBL document CHEMBL1122014, “1,2,5-thiadiazole 1-oxide and 1,1-dioxide derivatives. A new class of potent histamine H2-receptor antagonists” (J Med Chem, 1982).

Assays:
Adrenergic receptor beta = Adrenergic receptor beta (Rattus norvegicus, UniProt P18090+P10608+P26255); assay: Antagonism of Beta adrenergic receptor in the isolated rat uterus; format: functional, tissue-based
Histamine H1 receptor = Histamine H1 receptor (Cavia porcellus, UniProt P31389); assay: Antagonism of Histamine H1 receptor in the isolated guinea pig ileum; format: functional, tissue-based; conditions: read-out: pA2 (converted)
Chain of Histamine H1 receptor (P31389 whole entry): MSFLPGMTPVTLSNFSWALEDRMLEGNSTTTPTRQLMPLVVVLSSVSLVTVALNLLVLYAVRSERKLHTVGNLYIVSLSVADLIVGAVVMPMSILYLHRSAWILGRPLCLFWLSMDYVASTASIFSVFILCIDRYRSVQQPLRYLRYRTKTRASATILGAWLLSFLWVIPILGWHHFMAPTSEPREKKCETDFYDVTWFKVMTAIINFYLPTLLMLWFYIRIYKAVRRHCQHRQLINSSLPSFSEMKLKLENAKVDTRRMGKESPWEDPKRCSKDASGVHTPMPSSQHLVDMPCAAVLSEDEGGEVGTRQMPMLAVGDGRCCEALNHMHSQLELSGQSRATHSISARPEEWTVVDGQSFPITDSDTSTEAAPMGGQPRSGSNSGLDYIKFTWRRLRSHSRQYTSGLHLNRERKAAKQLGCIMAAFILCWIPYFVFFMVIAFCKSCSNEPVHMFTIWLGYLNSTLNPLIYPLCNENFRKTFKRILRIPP
Procedure, shortened: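 Isolated guinea pig ileum; contractile responses to histamine (H1) or methacholine (muscarinic) were tested for blockade.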

Histamine H2 receptor = Histamine H2 receptor (Cavia porcellus, UniProt P47747); assay: Competitive antagonism of Histamine H2 receptor in the isolated guinea pig atrium; format: functional, tissue-based, Cardiac atrium; conditions: read-out: pA2 (converted)
Chain of Histamine H2 receptor (P47747 whole entry): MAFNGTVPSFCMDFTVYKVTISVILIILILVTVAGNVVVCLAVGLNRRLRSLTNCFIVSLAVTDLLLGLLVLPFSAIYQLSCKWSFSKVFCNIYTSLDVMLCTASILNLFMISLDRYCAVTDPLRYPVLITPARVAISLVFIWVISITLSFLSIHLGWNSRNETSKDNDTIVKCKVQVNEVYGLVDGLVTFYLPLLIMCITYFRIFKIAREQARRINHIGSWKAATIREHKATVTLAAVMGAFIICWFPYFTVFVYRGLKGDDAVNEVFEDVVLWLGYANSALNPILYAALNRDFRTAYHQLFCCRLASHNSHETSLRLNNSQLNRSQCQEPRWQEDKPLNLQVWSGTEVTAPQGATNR
Procedure, shortened: (§1)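 Isolated guinea pig right atrium; antagonism of the positive chronotropic response to histamine. Apparent KB from the Furchgott method: KB = antagonist concentration/(dose ratio − 1), using a single antagonist concentration that gave parallel dose-response shifts without lowering the maximum. Values are means of three to five preparations per antagonist.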

Cavia porcellus = species: Cavia porcellus; assay: Antagonism of the positive chronotropic action of histamine in the isolated guinea pig atrium; format: functional; conditions: Cardiac atrium; procedure, shortened: as §1
Rattus norvegicus = species: Rattus norvegicus; assay: Inhibition of gastric acid secretion in the pylorus-ligated rat (after 2h); format: functional; conditions: Stomach
Procedure, shortened: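 Pylorus-ligated rat, by a modified Shay procedure. Compound given subcutaneously at no fewer than five dose levels (three in one case), with at least five rats per dose.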

[1] = Potency ratio in pylorus-ligated rat relative to cimetidine (after 2h); format: functional

Compound	pA2 (Adrenergic receptor beta)	Kb (Histamine H1 receptor)	Kb (Histamine H2 receptor)	Kb (Cavia porcellus)	ED50 (Rattus norvegicus)	Ratio [1]
N=C(N)Nc1nc(CSCCNc2n[s+]([O-])nc2N)cs1 (centres undefined)	4.3	126000 nM	25.1 nM			
CNC1=NS(=O)(=O)N=C1NCCSCc1ccc(CN(C)C)s1				140 nM	0.072 µmol/kg	94
CNC1=NS(=O)(=O)N=C1NCCSCc1[nH]cnc1C				11500 nM	131 µmol/kg	0.07
CN(C)Cc1cccc(OCCCNc2n[s+]([O-])nc2N)c1 (centres undefined)				65 nM	0.066 µmol/kg	142
CN/C(=N\CCSCc1nc[nH]c1C)NC#N [CIMETIDINE]				1200 nM	9.4 µmol/kg	
